Compound activity: PubChem BioAssay, several laboratories
Autophagy HCS: autophagy modulators in MEF cells, primary screen, imaging, high-content, MEF GFP-LC3. MEF GFP-LC3 puncta imaging; test concentration mostly 10 µM. calls only at 10 µM (by protocol). 0.98% of 190,000 active. AID 463193, 2010;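 active = percentage of spot-positive cells more than 3 SD above its plate mean, without a fluorescence outlier flag or 80% toxicity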;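 note: spot-positive cell cutoff set from DMSO-treated cells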
CHOP inh: inhibitors of CHOP promoter induction, primary screen, cell-based, unfolded protein response, luciferase reporter; CHO-K1 CHOP-promoter luciferase, tunicamycin-induced, 15-18 h; inhibition, % at 10 µM; 3.8% of 220,000 active; AID 2732, 2010;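 active = compounds that reduced the stress-induced luciferase reporter signal by more than about 70% of percent inhibition, limit read from the data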;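 note: 0% = tunicamycin plus vehicle and 100% = wells without tunicamycin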
L major viab: Leishmania major promastigote growth inhibition, primary screen; 9% of 200,000 active; Leishmania major promastigotes, resazurin fluorescence viability; inhibition, % at 10 µM; in the data active = inhibition above about 50%;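 note: promastigotes grown with compound for 44 hours at 28 °C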
Dynein transport: inhibitors of GR-EGFP nuclear translocation, primary screen, dynein cargo transport inhibitor project, imaging, high-content, 3617.4 mouse cells. 0.47% of 220,000 active. z-score, hits read low. test concentration mostly 20 µM; stimulated with dexamethasone, 1 µM; hits give low values;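 active = plate z-score of nuclear minus cytoplasmic receptor signal below a set negative limit, without overly bright fluorescence or cell loss, cut at about -3.5 in these data, passing the limit was not always enough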;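 note: z-score of nuclear minus cytoplasmic ring GR-EGFP intensity difference per well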
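Buffer or medium: tet-free medium with charcoal-stripped serum / Also added: dexamethasone agonist, 1.0 µM final, for 30 min / Timing: induction 48 h, compound 1 h, agonist 30 min / Measured by: high-content fluorescence imaging after fixation / Read-out: nuclear-to-cytoplasmic GR-EGFP distribution per well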
MT stabilize HCS: microtubule stabilizers in HeLa cells, primary screen, imaging, high-content imaging | HeLa tubulin immunostaining HCS, 24 h; share of cells brighter than vehicle mean+2SD | % tubulin-high responders, % at 10 µM | 0.83% of 200,000 active;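 active = plate Z-score above 3 for both tubulin-high and condensed-nucleus cell shares, with cell loss under 80%, at 10 µM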;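 note: anti alpha tubulin signal scored within the nucleus-defined area of each cell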
b-catenin transl: modulators of beta-catenin nuclear translocation, primary screen, imaging, HeLa cells, immunofluorescence, high-content. 0.3% of 190,000 active. AID 1665, 2009. nuclear translocation activity, % at 5 µM;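 active = nuclear translocation activity above 50% at 5 µM, with a well cell count of 50 or more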;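 note: per-cell ratio of nuclear to cytoplasmic median beta-catenin stain intensity; plate controls were DMSO negative control for no effect and GSK-3 inhibitor IX positive control for full effect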
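test system = HeLa cells, endogenous beta-catenin | dosing = single 5 µM dose plus 0.02–20 µM confirmation series | times = compound treatment 24 h, 37°C, 5% CO2 | technique = beta-catenin immunofluorescence imaging with DAPI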
Active calls of the source: *; i = inactive; . = no result shown; + = active, no number. Sampled rows, rich in hits. Any-hit rate of the full collection: about 12%.

SMILES	Autophagy HCS	CHOP inh	L major viab	Dynein transport	MT stabilize HCS	b-catenin transl
Cc1ccc(/C=C/C(=O)c2c(C)cc(C)[nH]c2=O)cc1	i	1	61*	-1.6	8	18
Cc1ccc(NCc2nnc(SCC(=O)Nc3ncc(C)s3)n2Cc2ccco2)c(C)c1	i	94*	1	0.083	3	-3
CCc1nnc(NC(=O)C2CC(=O)N(Cc3ccccc3)C2)s1 (centres undefined)	i	-4	-12	-0.015	7	-2
COCCn1c(C)cc(C2=NNC(=Nc3ccc(Cl)cc3Cl)SC2)c1C	i	31	4	0.88	4	-2
Cc1cccc2c1N(CCOc1ccccc1Cl)C(=O)C2=O	i	-9	67*	-0.0052	2	-2
CSc1nc(N)c2ncn([C@@H]3O[C@H](COP(=O)(O)OP(=O)(O)OP(=O)(O)O)[C@H](O)C3O)c2n1 (some centres undefined)	.	11	.	.	.	.
Cc1ccc(C)c2[nH]c(=O)c(CN(Cc3nnnn3C3CCCCC3)CC3CCCO3)cc12 (centres undefined)	i	38	100*	-0.79	2	-2
CCC(C)NCCOCCOc1ccc(Cl)cc1Br (centres undefined)	i	26	96*	1.7	4	2
CC(=O)Nc1ccc(C(=O)Nc2nc(-c3ccccn3)cs2)cc1	i	0	64*	-0.12	4	0
COc1ccc(C(=O)C2CN(c3ccccc3)CC2c2ccc(Cl)cc2)cc1 (centres undefined)	i	21	10	-0.45	3	.
CC(=O)c1c(C)[nH]c(C(=O)CSc2nnc(-c3ccco3)n2Cc2ccccc2)c1C	i	-25	29	0.35	2	-7
Cc1ccc(C2C3CN(C(C)C)CC=C3C(C#N)=C(N)C2(C#N)C#N)cc1 (centres undefined)	.	9	.	.	.	.
CCOc1cc(C(=O)Nc2cnccn2)cc(OCC)c1OCC	i	.	8	0.26	38*	4
COc1ccc(N(CC(=O)NCCC2=CCCCC2)S(=O)(=O)c2ccc(C)cc2)cc1OC	i	10	85*	0.65	3	-1
O=S(=O)(c1cccc(-c2nnc3n2CCCCC3)c1)N1CCCC1	i	-9	4	1.4	5	-4
Cc1ccc(NC(=O)c2ccc([N+](=O)[O-])o2)cc1S(=O)(=O)N1CCOCC1	i	-130	99*	-1.8	18	11
Cc1cc(=O)oc(C)c1C(=O)O	i	41	-6	-0.098	1	.
Cc1ccc(S(=O)(=O)N(C)C)cc1NC(=O)C(C)Sc1ccccc1 (centres undefined)	i	3	-8	-0.59	2	1
NCCCNCCSP(=O)(O)O	.	-15	.	.	.	.
O=C(COC(=O)CCSc1ccccc1)NCc1ccccc1	i	15	3	0.32	4	0
CCOC(=O)N/N=C/c1cc(C)n(-c2ccccc2)c1C	i	-19	16	0.37	2	1
CC1(C)C2CC=C(/C=N/NC(=O)c3ccccc3Br)C1C2 (centres undefined)	i	54	100*	0.97	5	-1
O=C(N/N=C/c1cn(-c2cccs2)nc1-c1ccccc1)c1ccccc1Br	i	29	13	-0.28	3	6
CCN1CCN(C(C)C(=O)Nc2c(C)n(C)n(-c3ccccc3)c2=O)CC1 (centres undefined)	i	6	-9	-0.11	4	-2
CCSc1nnc(NC(=O)Nc2cccc(C)c2)s1	.	12	.	0.035	.	-3
SMILES	Autophagy HCS	CHOP inh	L major viab	Dynein transport	MT stabilize HCS	b-catenin transl
CSc1nc(-c2ccco2)nn1C(=O)c1ccc(C)cc1	i	80*	-10	-0.57	4	1
COCCn1c(-c2ccc(Br)cc2)csc1=Nc1cccnc1	i	46	39	-0.89	1	-1
Cc1ccc(C(C)C)c(OCC(=O)OCc2c(C)noc2C)c1	i	83*	-1	-0.14	5	-2
COC(=O)CSC1=C(C#N)C(c2ccccc2)CC(=O)N1 (centres undefined)	i	-1	-4	1.9	9	.
Clc1ccc(Cl)c(OCCCCNCc2ccccc2)c1	i	37	98*	0.27	2	0
Fc1ccc(OCCCCN2CCOCC2)cc1	i	-3	85*	-0.23	1	-2
CC1(C)SC(=S)N(NC(=O)Nc2cccc3ccccc23)C1N(O)C(=O)Nc1ccccc1 (centres undefined)	i	100*	30	0.41	3	6
CC1(C)CC(=O)c2cnc(N3CCc4ccccc4C3)nc2C1	i	67	-8	-0.87	3	-1
Cc1ccc(OCCCCN(C)Cc2ccccc2)c(Br)c1	i	-1	90*	-0.13	3	-3
COc1ccc(Nc2cc(C)nc3ccccc23)cc1	i	15	86*	-0.068	1	-1
Cc1cc(C)c(C)c(S(=O)(=O)Nc2ccccc2C(=O)NCCCN2CCOCC2)c1C	i	12	97*	0.15	2	-1
O=C(N/N=C\c1ccc([N+](=O)[O-])o1)C1COc2ccccc2O1 (centres undefined)	i	-18	100*	-1.7	5	-1
CC(=O)c1cccc(Nc2cc(C)nc3ccc(C)cc23)c1	.	-8	.	0.5	.	-2
COC(=O)c1ccc(NC(=O)[C@H](C)NC(N)=O)cc1	.	5	.	-0.83	.	0
Cc1ccc(NC(=O)CSc2nc3ccccc3c(=O)n2CCCN2CCCCC2)cc1Cl	i	8	101*	-0.52	3	.
CCOC(=O)C(C)Sc1nc(-c2cccs2)ccc1C#N (centres undefined)	i	41	10	-0.71	44*	1
COc1ccc(N2CCN(CC(=O)Nc3c(C)cc(C)cc3C)CC2)cc1	i	45	79*	1.4	7	-2
Cc1ccc(/C=C/C(=O)CCC(=O)O)cc1	i	11	-3	0.41	2	-2
COc1ccc(S(=O)(=O)N2CCN(C3Cc4ccccc4C3)CC2)cc1	i	9	97*	0.33	3	2
Cc1cccn2c(=O)c3cc(C(=O)NC4CCCCC4)c(=N)n(CCN4CCOCC4)c3nc12	.	-10	.	1.3	.	0
Cc1ccc(S(=O)(=O)Oc2ccccc2/C=N/NC(N)=S)cc1	+	53	-3	-0.29	32	33
